Shown are actives, neighbours in structure and some others; about 1.4% of the full set was active somewhere.
PLC-beta3 inh: human PLC-beta3 inhibitors, primary screen, biochemical, fluorescence | Purified PLC-beta3, fluorogenic substrate | inhibition, % at 12.2 µM | hit rate 0.18% among 370,000 | AID 720704, 2013;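 further: 0% = median of compound wells on plate and 100% = full blocker control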
Tn6 DDE FP: inhibitors of Tn6 peptide binding to fibrin DD(E), primary screen, biochemical, fluorescence polarization, human fibrin, Tn6 probe; Fibrinogen beta chain (Homo sapiens), P02675; Fibrin DD(E) TRITC-Tn6 fluorescence polarization displacement; inhibition, % at 8.3 µM; hit rate 0.21% among 370,000;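 active means inhibition above a per-campaign cutoff: mean of compounds within control limits plus 3 SD, cut at about 15% in these data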;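 further: 0% = median of all compound wells on the plate and 100% = blocking peptide control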
PLC-gamma1 inh: PLC-gamma1 enzyme inhibitors, primary screen, biochemical, fluorescence, purified enzyme | fluorogenic substrate | AID 720700, 2013 | hit rate 0.84% among 370,000 | inhibition, % at 12.2 µM; in the data active means inhibition above about 9.5%
DNA FID counter: compounds displacing fluorescent DNA intercalator, primary screen, artefact control for HCV NS3 helicase inhibitor project, biochemical, FID fluorescence; inhibition, % at 7.9 µM; DNA fluorescent intercalator displacement; hit rate 0.17% among 290,000; AID 1845, 2009; in the data active means inhibition above about 37%;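 further: 0% = vehicle and 100% = reference compound; higher means more ethidium bromide displaced from hairpin DNA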
Tn7 DDE FP: inhibitors of Tn7 peptide binding to fibrin DD(E), primary screen, biochemical, fluorescence polarization, human fibrin, Tn7 probe; Fibrinogen beta chain (Homo sapiens), P02675; FP displacement of FITC-Tn7 peptide from fibrin DD(E); 0% = median of compound wells per plate; inhibition, % at 8.3 µM; hit rate 0.13% among 370,000; AID 720508, 2013;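 active means inhibition above the mean of compounds falling within the control limits plus 3 SD of them, cut at about 14% in these data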;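 further: 0% = plate median of compound wells and 100% = 10 µM Aha-Tn7 peptide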
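Test system – human fibrin DD(E) · Times – 10 min preincubation, 3 h with tracer, room temperature · Detection – fluorescence polarization of the labelled Tn7 tracer · Measure – percent inhibition normalized to high-control wells · Benchmarks – high control wells with 10 µM unlabelled Aha-Tn7 peptide (full inhibition) · Repeats – singlicate testing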
PLCgamma1 ctr: PLC-gamma1 enzyme inhibitors, counter-screen for PLC-beta3 inhibitor project, biochemical, fluorescence | shares compounds with PLC-gamma1 inh | purified PLC-gamma1, fluorogenic substrate | inhibition, % at 12.3 µM | hit rate 3.1% among 3,300 | AID 743258, 2014; in the data active means inhibition above about 9.5%
PLCb3 confirm: PLC-beta3 inhibitor confirmation, biochemical, fluorescence, purified enzyme. shares compounds with PLC-gamma1 inh. inhibition, % at 12.3 µM. fluorogenic substrate fluorescence. hit rate 1% among 3,300
An asterisk follows results filed as active; · = no result shown. Unless noted, no stated cut-off is given here; in the data, active means inhibition above about 11%; inactive means the rest.

SMILES	PLC-beta3 inh	Tn6 DDE FP	PLC-gamma1 inh	DNA FID counter	Tn7 DDE FP	PLCgamma1 ctr	PLCb3 confirm
CCN(CC)C(=O)CSc1nc2c(sc(=S)n2-c2ccccc2OC)c(=O)n1-c1ccccc1	-3	4	2	-41	-2	·	·
O=c1cc(-c2ccccc2)c2c([nH]1)CCCC2	-9	5	-7	-6	10	·	·
CC(=O)c1ccc(NC(=O)c2ccc(S(=O)(=O)N3CCCC3)cc2)cc1	0	-3	0	-5	-5	·	·
Cc1cccc(NC(=O)c2cccnc2)c1C	-4	5	1	-8	7	·	·
O=C(CSC1CCCCC1)N1CCN(c2ccccc2)CC1	1	1	1	-16	0	·	·
Cc1ccc(NC(=O)Nn2cnnc2)cc1	-7	-1	2	-15	-7	·	·
COc1cc(/C=C/c2nc3ccccc3c(=O)[nH]2)ccc1OC(F)F	-21	9	-7	-11	-4	·	·
CC(C)(C)n1nc2c(c1NC(=O)c1ccccc1S(=O)(=O)C(F)F)CS(=O)(=O)C2	-7	1	-1	-3	-7	·	·
NS(=O)(=O)c1ccc(NC(=O)Cc2cccs2)cc1	-4	-1	0	-1	-8	·	·
CS(=O)(=O)c1ccc(C(=O)OCC(=O)NCc2cccs2)cc1[N+](=O)[O-]	-2	-1	3	·	-5	·	·
CSc1ccc(/C=N/S(=O)(=O)c2ccccc2)cc1	-2	1	-2	-5	-5	·	·
CC(NC(=O)c1ccccc1Cl)C1COc2ccccc2O1 (configuration not stated)	13*	4	7	-6	-9	1	1
O=C1NC(c2ccccc2)=NC1(NS(=O)(=O)c1ccccc1)C(F)(F)F (configuration not stated)	11*	-4	3	4	-7	-2	1
CC(=O)c1ccc(NC(=S)NC(NC(=O)c2ccco2)C(Cl)(Cl)Cl)cc1 (configuration not stated)	12*	-6	8	-1	1	3	-1
O=C(NCCCN1CCCC1=O)NC1CCCCC1	11*	-2	5	0	-2	-2	-1
Cc1cc(C(=O)N2CCN(c3ccccc3)CC2)no1	·	·	·	-14	·	·	·
Cc1ccccc1NC(=S)N1CCC(C(=O)c2ccc(F)cc2)CC1	8	2	9.9*	2	-8	-1	0
O=C(Nc1ccccc1Cl)c1ccc(-n2cccn2)c([N+](=O)[O-])c1	-3	-3	11*	-4	1	-4	0
CC(C)(C)C(=O)Cn1c[n+](N)cn1	3	13	10*	0	2	-5	-1
O=C(CC1Sc2ccccc2NC1=O)Nc1cccc(C(=O)O)c1 (configuration not stated)	10	-6	12*	-4	2	4	2
CN(C)c1ncnc2c1ncn2[C@H]1CN(CCN2CCOCC2)C[C@@H](CO)O1	6	2	11*	·	-5	0	0
Cc1occc1-c1nnc(SCC(=O)Nc2ccccc2)n1C	15*	-7	5	11	-5	-5	-1
Cc1cccc2cc(CN(Cc3ccco3)C(=O)Nc3cccc(C#N)c3)c(Cl)nc12	7	-2	11*	-13	2	-5	-1
Cc1sc2nc(CN3CCOCC3)nc(NS(=O)(=O)c3ccccc3)c2c1C	-12	5	-9	-18	-4	·	·
O=C(Cc1ccc(NC2=NC3CS(=O)(=O)CC3S2)cc1)NCc1ccc(Cl)cc1 (configuration not stated)	1	-6	11*	-5	-9	-2	-1
SMILES	PLC-beta3 inh	Tn6 DDE FP	PLC-gamma1 inh	DNA FID counter	Tn7 DDE FP	PLCgamma1 ctr	PLCb3 confirm
CCNC(=S)NN=C1CCC(C(C)(C)C)CC1 (configuration not stated)	-1	-8	13*	-5	-4	-7	-5
O=c1[nH]c(C2CCN(S(=O)(=O)c3ccc4c(c3)OCCO4)CC2)nc2c1nnn2Cc1ccc(F)cc1	-6	-1	1	-37	-1	·	·
Cn1cc(CN2CCC(C(=O)Nc3cccc(-c4cscn4)c3)CC2)cn1	-5	-4	0	7	-2	·	·
O=C(/C=N/O)Nc1cccnc1	5	-1	0	1	1	·	·
CCOc1cc(CN2CCCC(C(=O)c3cccc(C(F)(F)F)c3)C2)ccc1O (configuration not stated)	4	1	1	5	7	·	·
CC1CCCCC1N=CC1=C(O)CC(C)(C)CC1=O (configuration not stated)	10	-5	11*	-2	-13	-4	-2
C#CCOn1c(-n2nc(C)cc2C)nc2ccccc2c1=O	-3	1	10*	-14	-3	-2	-3
COc1ccc(C2=NN(C(=O)CSC3=NN4CCCC(=O)N=C4S3)C(c3cccc(OC)c3OC)C2)cc1 (configuration not stated)	7	0	9.7*	-43	3	-4	-6
NCCCCC(N)c1cn([C@@H](CCC(=O)O)C(=O)N2CCNCC2)nn1 (some centres not stated)	13*	-5	0	·	-3	-3	0
CCCCc1nc2ccccc2c(=O)n1NC(=O)c1c(O)c2c(n(CC(C)C)c1=O)CCCC2	0	1	13*	2	0	-3	-3
Nn1cc(-c2ccccc2)nc1SCC(=O)NCCc1ccccc1	-10	-4	-2	-10	-2	·	·
Nc1ccc(Oc2ccc(N)c([N+](=O)[O-])c2)cc1[N+](=O)[O-]	2	-8	8	·	0	·	·
CCCS(=O)(=O)N1CCN(C(=O)c2cccnc2)CC1	-1	-3	0	-4	0	·	·
COc1cccc(C(=O)NNS(=O)(=O)c2ccccc2)c1	3	-6	12*	·	1	-5	-2
Cc1cccc(C)c1N(CC(=O)NC1CCCCC1)C(=O)c1csnn1	-1	1	16*	-25	-2	-5	1
O=C(CCc1ccc(S(=O)(=O)NCCc2ccccc2)cc1)Nc1ccc2c(c1)OCO2	-1	5	10*	-18	-1	-6	-4
Cc1cc(-c2nc(C)c(C(=O)NNS(=O)(=O)c3cccc(C(F)(F)F)c3)s2)no1	2	-7	11*	-22	-8	-2	-1
COc1ccc(Nc2cc(C)nc3nc(C)nn23)cc1Cl	6	-2	9.6*	-7	5	-11	-4
